# KDM4C inh – inhibitors of GASC-1 (KDM4C) histone demethylase, primary screen, biochemical, single concentration HTS; Lysine-specific demethylase 4C (Homo sapiens), Q9H3R0; GST-KDM4C 2-372, H3K9me3 peptide, LANCE TR-FRET; inhibition, % at 12.5 µM; actives 0.15% (n = 96,000);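 active = mean replicate inhibition above about 25%, with at least 55% of replicates also reaching it, limit read from the data, passing the limit was not always enough; inconclusive = only one of those two conditions met; inactive = neither condition met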
# Target sequence (Q9H3R0 2-372 limits assumed): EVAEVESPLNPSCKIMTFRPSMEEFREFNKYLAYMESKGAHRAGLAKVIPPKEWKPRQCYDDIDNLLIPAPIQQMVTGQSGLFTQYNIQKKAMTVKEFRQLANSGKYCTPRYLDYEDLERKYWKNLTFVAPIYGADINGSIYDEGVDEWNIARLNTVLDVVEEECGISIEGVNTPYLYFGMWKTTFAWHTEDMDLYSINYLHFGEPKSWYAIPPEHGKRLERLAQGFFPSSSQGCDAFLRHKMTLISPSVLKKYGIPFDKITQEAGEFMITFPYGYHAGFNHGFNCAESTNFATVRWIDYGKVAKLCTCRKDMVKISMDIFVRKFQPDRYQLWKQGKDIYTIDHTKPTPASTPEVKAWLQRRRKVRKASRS
#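 Material: N-terminal GST-fused human GASC-1 (KDM4C) fragment, residues 2-372. Input: 10 nM enzyme. Incubation: enzyme reaction 30 min, then detection 60 min, both room temperature. Doses: one test concentration per compound. Read-out basis: inhibition from TR-FRET ratio decrease. Detection: LANCE TR-FRET, excitation 340 nm, emissions 618 and 671 nm.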
# IDH1 mut inh – inhibitors of IDH1 R132H reductase, primary screen, biochemical, plate reader, single point; inhibition, % at 10 µM; Isocitrate dehydrogenase [NADP] cytoplasmic (Homo sapiens), O75874; actives 0.18% (n = 70,000); diaphorase/resazurin fluorescence, 60 min; in the data active = inhibition above about 34%; inconclusive = no clear call, values can overlap the other calls; inactive = below about 11%;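 note: 0% = DMSO and 100% = no enzyme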
# T cruzi growth-1 – T. cruzi intracellular proliferation inhibitors, primary screen, cell-based, beta-gal Tulahuen parasites, NIH3T3 host, luminescence. T. cruzi beta-gal in NIH3T3, GalScreen luminescence, 90 h. inhibition, % at 8.34 µM. actives 5.9% (n = 77,000). AID 624255, 2012;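 active = mean inhibition above about 93%, with at least 55% of replicates each passing it, limit read from the data, passing the limit was not always enough; inconclusive = only one of those two conditions holds; inactive = neither condition holds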
# T cruzi growth-2 – T. cruzi intracellular proliferation inhibitors, confirmation, cell-based, NIH3T3 host, beta-gal parasite, luminescence, cherry-pick; T. cruzi beta-gal in NIH3T3, GalScreen luminescence, 90 h; inhibition, % at 8.35 µM; actives 72% (n = 5,600); shares compounds with T cruzi growth-1;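 active = mean replicate inhibition above about 95% and at least 55% of replicates individually reaching it, limit read from the data; inconclusive = only one of the two criteria is met; inactive = neither criterion is met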
# T cruzi growth-3 – inhibitors of intracellular T. cruzi replication, confirmation, NIH3T3 host cells, beta-gal parasites, cherry-pick, set 2 | T. cruzi beta-gal in NIH3T3, GalScreen luminescence, 90 h | shares compounds with T cruzi growth-1 | actives 21% (n = 5,600) | inhibition, % at 2.09 µM;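 active = mean inhibition above about 95%, with at least 55% of replicates also reaching it, limit read from the data; inconclusive = meets just one of the two conditions; inactive = meets neither condition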;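 note: plate controls were neutral control median for no effect and positive control median for full effect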
# NIH3T3 tox – cytotoxicity in mouse NIH/3T3 fibroblasts, confirmation, cytotoxicity control for T. cruzi proliferation inhibitor project, cell-based, cherry-pick, single point; shares compounds with T cruzi growth-1; NIH/3T3 viability, CellTiter-Glo ATP luminescence, 90 h; cytotoxicity (signal decrease), % at 8.35 µM; actives 14% (n = 5,600); AID 651742, 2012;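 active = mean signal decrease across replicates above about 35% based on untreated-well scatter, with enough replicates individually passing, limit read from the data; inconclusive = no rule stated though some were filed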;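 note: 0% = median of neutral control wells and 100% = median of positive control wells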
# NIH3T3 tox 2 – NIH/3T3 fibroblast cytotoxicity, confirmation, cytotoxicity control, cell-based, cherry-pick, single point, set 2; shares compounds with T cruzi growth-1; NIH/3T3 viability, CellTiter-Glo ATP luminescence, 90 h; inhibition, % at 24.9 µM; actives 56% (n = 5,600);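 active = mean loss of cell viability signal at or above a set limit, and enough replicates individually reaching it; inconclusive = meets only the mean limit or only the replicate share; inactive = meets neither condition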;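 note: 0% = median of neutral control wells and 100% = median of positive control wells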
# Starred values were filed as active, the others as inactive; ? = inconclusive; . = no result shown; + = active, no number. This excerpt belongs to a sample that is enriched for hits.
SMILES,KDM4C inh,IDH1 mut inh,T cruzi growth-1,T cruzi growth-2,T cruzi growth-3,NIH3T3 tox,NIH3T3 tox 2
C[C@@H]1CCCCO[C@H](CN(C)C(=O)Nc2cccc3ccccc23)[C@H](C)CN([C@H](C)CO)C(=O)c2cc(NC(=O)Cc3ccccc3)ccc2O1,-1,1,.,.,.,.,.
CN(C)C(=O)[C@H]1[C@H](CO)[C@H]2Cn3c(ccc(C4=CCCCC4)c3=O)[C@H]2N1Cc1ccccn1,7,.,+,29,24,10,18
C[C@H](CO)N1C[C@H](C)[C@@H](CN(C)S(=O)(=O)c2cn(C)cn2)Oc2cc(C#Cc3ccc(F)cc3)ccc2S1(=O)=O,0,0,107*,96*,80,18,25*
CCC(=O)N(C)C[C@H]1Oc2cc(C#CCN(C)C)ccc2S(=O)(=O)N([C@H](C)CO)C[C@H]1C,3,0,66,.,.,.,.
CN1C(=O)c2cc(NC(=O)c3cnccn3)ccc2OC[C@@H]2O[C@H](CC(=O)N[C@@H]3CCN(Cc4ccccc4)C3)CC[C@H]21,2,.,85,.,.,.,.
C[C@H]1CN([C@@H](C)CO)S(=O)(=O)c2ccc(/C=C/c3ccccc3)cc2O[C@H]1CN(C)Cc1cncnc1,2,-2,103*,95*,78,57*,46*
C[C@@H]1CN([C@H](C)CO)C(=O)c2cc(NC(=O)NC3CCCCC3)ccc2O[C@H]1CN(C)C(=O)Nc1cccc2ccccc12,1,1,2,.,.,.,.
C[C@H](CO)N1C[C@H](C)[C@H](CN(C)S(=O)(=O)c2ccc(C#N)cc2)Oc2ncc(C#Cc3cccc(F)c3)cc2C1=O,-2,0,11,.,.,.,.
C[C@H](CO)N1C[C@H](C)[C@@H](CN(C)Cc2ccccc2)Oc2cc(-c3ccccc3)ccc2S1(=O)=O,0,0,67,.,.,.,.
C[C@@H]1CN([C@H](C)CO)S(=O)(=O)c2ccc(Br)cc2O[C@@H]1CN(C)S(=O)(=O)c1ccccc1,-2,-5,.,.,.,.,.
C[C@@H]1CCCCO[C@@H](CN(C)S(=O)(=O)c2ccccc2)[C@H](C)CN([C@@H](C)CO)C(=O)c2cc(NS(=O)(=O)c3ccc(Cl)cc3)ccc2O1,-1,.,116*,101*,78,-6,-6
C[C@@H]1CN([C@@H](C)CO)C(=O)Cc2cc(NS(=O)(=O)c3cccs3)ccc2O[C@H]1CN(C)S(=O)(=O)c1ccc(Cl)cc1,-2,3,11,.,.,.,.
CCc1csc(N2[C@H](C#N)[C@H](c3ccc(C4=CCCC4)cc3)[C@@H]2CO)n1,0,.,102*,107*,112*,12,36*
O=C(C[C@@H]1CC[C@@H]2[C@H](COC[C@@H](O)CN2Cc2cccc(Cl)c2)O1)NCC1CCCCC1,0,.,125*,?,30,7,3
O=C(C1CC1)N1CCCCN2[C@@H](CO)[C@@H](c3ccc(C#CC4CC4)cc3)[C@@H]2C1,.,.,50,.,.,.,.
CCNC(=O)[C@@H]1[C@@H](CO)[C@@H]2Cn3c(cccc3=O)[C@H]1N2C(=O)Nc1cc(F)ccc1F,-2,.,.,.,.,.,.
CCCC#Cc1ccc([C@@H]2[C@@H](CO)N3CCCCN(S(C)(=O)=O)C[C@H]23)cc1,0,.,11,.,.,.,.
COc1cccc(NC(=O)N2[C@H](CO)[C@@H](c3ccccc3)[C@H]2CNC(C)C)c1,3,.,104*,73,45,-2,-3
COc1ccc(S(=O)(=O)Nc2ccc3c(c2)C(=O)N([C@@H](C)CO)C[C@@H](C)[C@@H](CN(C)Cc2ccc4c(c2)OCO4)OCCCC[C@@H](C)O3)cc1,-2,1,87,.,.,.,.
COc1ccc(NC(=O)N2CCCCN3[C@@H](CO)[C@@H](c4ccc(C5=CCCC5)cc4)[C@@H]3C2)cc1,.,.,94,.,.,.,.
C[C@@H]1CCCCO[C@@H](CN(C)Cc2ccc(C(F)(F)F)cc2)[C@H](C)CN([C@@H](C)CO)C(=O)c2cc(NC(=O)Nc3cccc4ccccc34)ccc2O1,-3,1,123*,111*,110*,2,8
CO[C@H]1CN(C)C(=O)c2cc(NC(=O)Nc3cc(F)ccc3F)ccc2OC[C@H](C)NC[C@@H]1C,2,0,?,9,-46,5,23
C[C@@H]1CN([C@H](C)CO)C(=O)c2cc(C#CCc3ccccc3)cnc2O[C@H]1CN(C)Cc1cccc(F)c1,0,1,72,.,.,.,.
Cc1noc(C)c1S(=O)(=O)Nc1ccc2c(c1)CC(=O)N([C@@H](C)CO)C[C@@H](C)[C@@H](CN(C)CC1CC1)O2,1,.,13,.,.,.,.
COc1ccccc1CNC(=O)C[C@@H]1CC[C@H]2[C@@H](COC[C@H](O)CN2Cc2ccc3c(c2)OCO3)O1,2,.,101*,76,28,12,7
SMILES,KDM4C inh,IDH1 mut inh,T cruzi growth-1,T cruzi growth-2,T cruzi growth-3,NIH3T3 tox,NIH3T3 tox 2
O=C(C[C@H]1CC[C@@H]2[C@H](COC[C@@H](O)CN2S(=O)(=O)c2ccc(Cl)cc2)O1)NCc1ccc(Cl)c(Cl)c1,-2,.,97*,104*,24,9,62*
C[C@@H]1CN([C@H](C)CO)C(=O)c2cc(NC(=O)Nc3ccc(C(F)(F)F)cc3)ccc2O[C@@H](C)CCCCO[C@H]1CN(C)C(=O)Nc1ccc(C(F)(F)F)cc1,-2,-2,90,.,.,.,.
COc1ccc(C#Cc2ccc3c(c2)[C@H]2[C@H](CCN2C(=O)C2CC2)[C@H](CO)N3)cc1,2,.,104*,110*,67,0,41*
COc1ccc(S(=O)(=O)N(C)C[C@@H]2Oc3ccc(NC(=O)Cn4cnnn4)cc3C(=O)N([C@@H](C)CO)C[C@H]2C)cc1,-2,1,-15,.,.,.,.
CC(C)CC#Cc1ccc2c(c1)O[C@@H](CN(C)Cc1cncnc1)[C@H](C)CN([C@H](C)CO)S2(=O)=O,0,0,52,.,.,.,.
Cc1nn(CC(=O)Nc2ccc(F)cc2)c(C)c1[N+](=O)[O-],.,0,.,.,.,.,.

# Compound activity (PubChem)
